An excerpt weighted towards active compounds, which were near 2.3% of everything screened.
Arbovirus inh = antivirals against arbovirus infection, primary screen, cell-based, full library, 10K replicate subset; 0.37% of 200,000 active; inhibition, % at 10 µM; arbovirus infection cell-based antiviral screen; in the data active means inhibition above about 30%
ABCB1 block = ABCB1 efflux pump inhibitors, primary screen, cell-based, multiplex, flow cytometry, ABCG2 counter-screen; ATP-dependent translocase ABCB1 (Homo sapiens), P08183; inhibition, % at 6.6 µM; CCRF-Adr cells, JC-1 efflux; 0.067% of 190,000 active; AID 1326, 2008; in the data active means inhibition above about 40%;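 further: 0% = vehicle and 100% = reference inhibitor; higher value means more JC-1 retained so stronger ABCB1 efflux block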
RAM network inh = inhibitors of the yeast RAM network, primary screen, dse1pr::URA3 reporter, 5-FOA selection; 1.8% of 190,000 active; S. cerevisiae dse1pr::URA3 reporter, 5-FOA growth OD615, 2 d; analog-sensitive cbk1-as2 kinase mutant strain; inhibition, % at 50 µM; AID 868, 2007;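 active means inhibition above a set limit, 3 SD over mean compound inhibition, cut at about 8.4% in these data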;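 further: 0% = DMSO-only wells with no growth and 100% = 10 µM 1-NA-PP1 full growth; inhibition rescues growth on 5-FOA so higher OD means more RAM inhibition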
ABCG2 inh = ABCG2 efflux pump inhibitors, primary screen, multiplex with ABCB1, IgMXP3 cells, flow cytometry; JC-1 efflux; inhibition, % at 6.6 µM; 0.1% of 190,000 active;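 active means inhibition above 80%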;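 further: 0% = DMSO and 100% = nicardipine control wells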
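Measure – % inhibition of efflux relative to nicardipine and DMSO · Test system – ABCG2 IgMXP3 and barcoded ABCB1 CCRF-Adr cell mix · Control set – nicardipine as high control, DMSO as low control · Compound – one concentration, 6.6 µM final · Signal – flow cytometry of retained JC-1 fluorescence · Timing – 10 min exposure at 25 °C with rotation, no wash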
Active calls of the source: *; . = no result shown.

SMILES	Arbovirus inh	ABCB1 block	RAM network inh	ABCG2 inh
OC1CCN(c2cc(-c3ccccc3)nc3cc(-c4ccc(F)cc4)nn23)CC1	0.1	-0.1	9.6*	0.8
O=C(CCSc1ccccc1Cl)Nc1cccc([N+](=O)[O-])c1	-14.5	6.2	8.9*	54.7
Cc1ccc(NC(=S)NNC(=O)c2ccccc2OC(F)F)cc1	-18.7	0.8	0.8	9.5
O=C(Nc1ccc(F)cc1)c1ccc(CSc2ccccc2)o1	5.8	-0.1	-0.1	-0.1
CC(c1ccccc1)N(CCC(c1ccccc1)C1CCOC(C)(C)C1)C(=O)c1ccco1 (stereo not drawn)	-24.8	2.0	6.0	-3.0
Cc1ccc(OCCOCCNC(C)(C)C)c([N+](=O)[O-])c1	-1.3	-0.1	1.2	-0.7
COc1ccc(S(=O)(=O)N[C@H](C(=O)O)C(C)C)cc1	4.2	53.8*	2.3	-1.2
CNC(=O)c1[nH]cnc1C(=O)Nc1ccccc1OC	-1.6	1.7	0.0	53.5
Cc1ccc(CC(=O)Nc2ccc(F)c([N+](=O)[O-])c2)cc1C	1.3	1.9	2.0	13.9
Cc1ccccc1NC(=O)C1C2CC/C=C\CCC21 (stereo not drawn)	4.2	0.5	3.4	1.5
CC(=O)n1cc([C@@H]2C=C(C(=O)NCc3ccccc3)O[C@H](OCCCCO)C2)c2ccccc21	3.6	11.8	3.1	8.6
O=C(Nc1ccc(Cl)cc1)/C(=C/c1cccc(O)c1)c1nc2ccccc2s1	-33.8	-0.1	8.5*	0.2
CCOC(=O)c1c(NC(=O)CSc2nnnn2CC)sc(C)c1C	4.0	-1.1	8.9*	16.2
COc1cccc(C2CC(c3cccs3)=NN2S(C)(=O)=O)c1OC (stereo not drawn)	-0.5	0.5	0.8	0.7
COc1ccccc1NC(=O)c1ccc(COc2ccccc2OC)o1	3.1	0.7	5.4	4.0
O=C(COc1ccccc1C(=O)O)Nc1ccc(SC(F)F)cc1	3.9	0.6	0.6	1.5
CN(c1ccccc1)c1ccc(/C=C(\CCC(=O)O)c2nc3ccccc3s2)cc1[N+](=O)[O-]	37.1*	-1.1	6.1	-0.6
CCOc1ccc(NC(=O)CNC(=O)c2ccc(OC)c(OC)c2)cc1	9.9	1.1	8.8*	11.9
COc1ccccc1OCc1nnc(SCC(=O)c2cc(Cl)ccc2OC)o1	1.8	0.1	9.5*	1.5
NC(=O)/C(=N\OC(=O)c1ccco1)c1nc(-c2ccc(Br)cc2)cs1	44.3*	0.8	4.0	6.6
COc1ccccc1NS(=O)(=O)c1cc(NC(=O)c2ccc3ccccc3n2)ccc1Cl	-0.9	-0.2	5.8	-0.5
CCN(CC)S(=O)(=O)c1ccc(C(=O)NCCSc2c[nH]c3ccccc23)cc1	-16.9	0.6	8.7*	3.9
CCN(CC)S(=O)(=O)c1ccc2c(c1)C(=NO)c1cc(S(=O)(=O)N(CC)CC)ccc1-2	-28.5	0.6	10.3*	24.5
COc1ccccc1C1=NOC(COC(=O)c2ccc(Br)cc2)C1 (stereo not drawn)	1.7	0.3	10.5*	2.2
CC(C)(C)C(=O)Nc1cc(S(=O)(=O)Nc2ccc(Cl)cc2)ccc1Cl	7.8	0.3	11.2*	13.1
SMILES	Arbovirus inh	ABCB1 block	RAM network inh	ABCG2 inh
COc1ccc(-[n+]2c(C)cc(/C=C3\Sc4ccccc4N3C)cc2C)cc1	-38.8	-0.6	0.8	6.0
CCN(c1ccccc1)S(=O)(=O)c1cc(C(=O)Nc2ccc(F)c(F)c2)ccc1F	-17.8	-0.1	10.7*	9.9
Cc1ccc(Cl)cc1NC(=O)COC(=O)c1ccc(COc2ccc3c(C)cc(=O)oc3c2)cc1	6.3	0.7	1.1	9.0
COCCCNC(=O)c1c(N)n(-c2ccc(S(N)(=O)=O)cc2)c2nc3ccccc3nc12	9.1	-0.2	6.7	-0.1
Cc1cc(C)cc(N=C2SC(CC(=O)Nc3ccccc3)C(=O)N2CCN2CCOCC2)c1 (stereo not drawn)	-23.8	3.8	0.6	11.6
Cc1ccc(C(=O)O)cc1-c1ccc(/C=C2/NC(=O)N(c3ccccc3)C2=O)o1	39.9*	-0.1	3.5	3.6
CCOc1ccc(N2C(=O)C3C(c4ccc(O)cc4)NC(CCSC)(C(=O)OC)C3C2=O)cc1 (stereo not drawn)	6.4	0.1	-0.5	1.1
CC(=O)c1ccc(NC(=O)c2ccc(CSc3ccccc3)o2)cc1	6.3	0.6	8.6*	6.3
COc1ccc(C(=O)O)cc1NC(=S)NC(=O)c1ccc(-c2ccc(Cl)cc2)o1	50.4*	-0.7	2.2	-2.6
CS(=O)(=O)N1CCC(C(=O)Nc2ccc(Cl)c(Cl)c2)CC1	-0.5	-0.2	1.4	0.7
CCc1cc2c(SCC(=O)c3ccc(C)cc3)ncnc2s1	5.8	0.8	9.9*	4.5
CCCC(=O)Nc1cccc(NC(=O)c2ccc([N+](=O)[O-])cc2Cl)c1	45.1*	1.0	5.4	33.9
CC1=C(C(=O)OCc2ccccc2)C(c2ccc(-c3ccccc3)cc2)NC(=O)N1CCCCCC(=O)O (stereo not drawn)	0.8	1.2	10.7*	19.5
COc1cc2c(cc1NC(=O)c1cccc(F)c1)CCCC2	1.2	.	3.1	.
Cc1c([N+](=O)[O-])cc(C(=O)Nc2ccc(Cc3ccncc3)cc2)cc1[N+](=O)[O-]	-5.8	1.4	1.4	10.6
C=CCSC(=C(C#N)C#N)c1cc2c([nH]1)CCCC2	-43.3	0.6	10.5*	6.4
COc1cc(-c2nnc(SCc3c(F)cccc3Cl)o2)cc(OC)c1OC	-7.8	1.1	10.7*	6.1
Cc1ccccc1-c1nsc(SCC(=O)Nc2ccc3c(c2)OCO3)n1	-10.2	-0.3	9.4*	-0.7
CCOC(=O)c1c(-c2cccs2)csc1NC(=O)CN1CC(C)OC(C)C1 (stereo not drawn)	-1.9	1.8	1.1	8.2
Cc1ccc(/C=N/NC(=O)c2ccc(C(=O)N/N=C/c3ccc(C)s3)o2)s1	-1.0	-0.3	10.3*	-1.4
Cc1oc(C(C)(C)C)cc1C(=O)Nc1ccc(C(=O)O)cc1	15.0	0.1	-1.8	1.3
CC(C)CCN1C(=O)c2ccc(C(=O)OCn3nnc4ccccc4c3=O)cc2C1=O	1.1	5.4	3.2	43.5
COc1cccc(-c2ccc(-c3noc(-c4cccs4)n3)c(OC)n2)c1	2.7	0.7	6.2	9.8
CC(Sc1nnc(Cc2ccc3c(c2)OCO3)o1)C(N)=O (stereo not drawn)	4.6	0.3	1.3	2.2
CC(C)NS(=O)(=O)c1ccc(OCC(=O)N(C)Cc2ccccc2)cc1	2.7	-0.1	0.4	1.9
Fc1ccccc1N1CCN(Cc2nc(-c3ccc(Cl)cc3Cl)no2)CC1	30.9*	0.0	1.4	0.5
CN(C)c1ccc(-c2noc(C3CCN(S(=O)(=O)c4cccc(C(=O)O)c4)CC3)n2)cc1	-3.4	-0.2	9.8*	-0.5
COc1cc2ccccc2cc1C(=O)NC(=S)Nc1cccc(C(=O)O)c1	14.3	-0.9	8.9*	-2.7
COc1ccc(C)cc1NC(=O)CSc1nnc(COc2ccccc2)n1Cc1ccco1	0.4	0.7	9.5*	2.4
